Measured values taken from ChEMBL document CHEMBL1143122, “Novel analogs of D-e-MAPP and B13. Part 1: synthesis and evaluation as potential anticancer agents” (Bioorg Med Chem, 2008).

Legend:
UO-31 = test: Antiproliferative activity against human UO31 cells after 48 hrs; assay type: functional; details: UO-31, 48 h
In short: (§1)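 NCI 60-cell-line screen. Lines grown in RPMI 1640 with 5% fetal bovine serum and 2 mM L-glutamine, plated at 5,000–40,000 cells/well according to doubling time, left 24 h at 37 °C in 5% CO2. Drug stocks in DMSO at 400-fold the top final concentration. Five 10-fold dilutions, 10−4 to 10−8 M, incubated 48 h. Growth read spectrophotometrically as net protein; GI50 taken as 50% reduction.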

UACC-257 = test: Antiproliferative activity against human UACC257 cells after 48 hrs; assay type: functional; details: UACC-257, 48 h; in short: as §1
SK-MEL-5 = test: Antiproliferative activity against human SKMEL5 cells after 48 hrs; assay type: functional; details: SK-MEL-5, 48 h
In short: (§2)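 NCI 60-cell screen. Cells were grown in RPMI 1640 with 5% FBS and 2 mM L-glutamine, then plated at 5,000–40,000 cells/well according to doubling time and preincubated for 24 h at 37 °C in 5% CO2. Compounds were dissolved in DMSO at 400× the top final concentration and tested at five 10-fold dilutions from 10−4 to 10−8 M for 48 h. Growth was read spectrophotometrically; GI50 is 50% net protein reduction.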

OVCAR-3 = test: Antiproliferative activity against human OVCAR-3 cells after 48 hrs; assay type: functional; details: OVCAR-3, 48 h; in short: as §2
SF-539 = test: Antiproliferative activity against human SF539 cells after 48 hrs; assay type: functional; details: SF-539, 48 h; in short: as §2
SW-620 = test: Antiproliferative activity against human SW620 cells after 48 hrs; assay type: functional; details: SW-620, 48 h; in short: as §1
NCI-H522 = test: Antiproliferative activity against human NCI-H522 cells after 48 hrs; assay type: functional; details: NCI-H522, 48 h; in short: as §2
CCRF-CEM = test: Antiproliferative activity against human CCRF-CEM cells after 48 hrs; assay type: functional; in short: as §2
U-251 = test: Antiproliferative activity against human U251 cells after 48 hrs; assay type: functional; details: U-251, 48 h; in short: as §1
MCF7 = test: Antiproliferative activity against human MCF7 cells after 48 hrs; assay type: functional, cell-based; details: MCF7, 48 h
SK-MEL-28 = test: Antiproliferative activity against human SKMEL28 cells after 48 hrs; assay type: functional; details: SK-MEL-28, 48 h; in short: as §2
HOP-62 = test: Antiproliferative activity against human HOP62 cells after 48 hrs; assay type: functional; details: HOP-62, 48 h; in short: as §2
ACHN = test: Antiproliferative activity against human ACHN cells after 48 hrs; assay type: functional; in short: as §2
KM12 = test: Antiproliferative activity against human KM12 cells after 48 hrs; assay type: functional; details: Homo sapiens, KM12, 48 h; in short: as §2
HCC 2998 = test: Antiproliferative activity against human HCC2998 cells after 48 hrs; assay type: functional; details: HCC 2998, 48 h; in short: as §2
K562 = test: Antiproliferative activity against human K562 cells after 48 hrs; assay type: functional; details: K562, 48 h; in short: as §2
SNB-75 = test: Antiproliferative activity against human SNB75 cells after 48 hrs; assay type: functional; details: SNB-75, 48 h; in short: as §2
DU-145 = test: Antiproliferative activity against human DU145 cells after 48 hrs; assay type: functional; details: DU-145, 48 h; in short: as §2
A549 = test: Antiproliferative activity against human A549 cells after 48 hrs; assay type: functional; details: A549, 48 h; in short: as §2
M14 = test: Antiproliferative activity against human M14 cells after 48 hrs; assay type: functional; details: M14, 48 h; in short: as §2
MDA-MB-435 = test: Antiproliferative activity against human MDA-MB-435 cells after 48 hrs; assay type: functional; details: Homo sapiens, MDA-MB-435, 48 h; in short: as §2
Hs-578T = test: Antiproliferative activity against human HS578T cells after 48 hrs; assay type: functional; in short: as §2
OVCAR-4 = test: Antiproliferative activity against human OVCAR4 cells after 48 hrs; assay type: functional; details: OVCAR-4, 48 h; in short: as §2
LOX IMVI = test: Antiproliferative activity against human LOXIMVI cells after 48 hrs; assay type: functional; in short: as §2
SF-268 = test: Antiproliferative activity against human SF268 cells after 48 hrs; assay type: functional; details: SF-268, 48 h; in short: as §2
SK-OV-3 = test: Antiproliferative activity against human SKOV3 cells after 48 hrs; assay type: functional; details: SK-OV-3, 48 h; in short: as §2
PC-3 = test: Antiproliferative activity against human PC3 cells after 48 hrs; assay type: functional; details: PC-3, 48 h; in short: as §2
SNB-19 = test: Antiproliferative activity against human SNB19 cells after 48 hrs; assay type: functional; details: SNB-19, 48 h; in short: as §2
IGROV-1 = test: Antiproliferative activity against human IGROV1 cells after 48 hrs; assay type: functional; details: IGROV-1, 48 h; in short: as §2
HT-29 = test: Antiproliferative activity against human HT29 cells after 48 hrs; assay type: functional; details: HT-29, 48 h; in short: as §2
T47D = test: Antiproliferative activity against human T47D cells after 48 hrs; assay type: functional; in short: as §1
[1] = Antiproliferative activity against human […] cells after 48 hrs; assay type: functional; in short: as §2
HOP-92 = test: Antiproliferative activity against human HOP92 cells after 48 hrs; assay type: functional; details: HOP-92, 48 h; in short: as §2
[2] = read-out: Log LC50 (the source's name) (converted)

CCCCCCCCCCCCCCN[C@H](CO)[C@H](O)c1ccc([N+](=O)[O-])cc1.Cl
GI50 (UO-31): 4.27 µM
LC50 (UO-31): 87.1 µM
TGI (UO-31; read-out: Log TGI (converted)): 18.6 µM
GI50 (UACC-257): 4.27 µM
CC50 (UACC-257; [2]): 93.3 µM
TGI (UACC-257; read-out: Log TGI (converted)): 20.9 µM
GI50 (SK-MEL-5): 2.45 µM
CC50 (SK-MEL-5; [2]): > 100 µM
TGI (SK-MEL-5; read-out: Log TGI (converted)): 7.08 µM
GI50 (OVCAR-3): 8.13 µM
LC50 (OVCAR-3): 100 µM
TGI (OVCAR-3; read-out: Log TGI (converted)): 30.9 µM
GI50 (SF-539): 1.66 µM
LC50 (SF-539): 6.03 µM
TGI (SF-539; read-out: Log TGI (converted)): 3.16 µM
GI50 (SW-620): 2 µM
LC50 (concentration killing 50% of cells) (SW-620): 100 µM
TGI (SW-620; read-out: Log TGI (converted)): 4.68 µM
GI50 (NCI-H522): 2 µM
TGI (NCI-H522; read-out: Log TGI (converted)): 3.98 µM
GI50 (CCRF-CEM): 2 µM
TGI (CCRF-CEM; read-out: Log TGI (converted)): 3.98 µM
GI50 (U-251): 1.86 µM
TGI (U-251; read-out: Log TGI (converted)): 3.47 µM
GI50 (MCF7): 1.91 µM
TGI (MCF7; read-out: Log TGI (converted)): 3.47 µM
GI50 (SK-MEL-28): 1.91 µM
LC50 (SK-MEL-28): 6.03 µM
TGI (SK-MEL-28; read-out: Log TGI (converted)): 3.39 µM
GI50 (HOP-62): 1.91 µM
CC50 (HOP-62; [2]): 6.31 µM
TGI (HOP-62; read-out: Log TGI (converted)): 3.47 µM
GI50 (ACHN): 1.86 µM
CC50 (ACHN; [2]): 6.17 µM
TGI (ACHN; read-out: Log TGI (converted)): 3.39 µM
GI50 (KM12): 1.86 µM
CC50 (KM12; [2]): 6.17 µM
TGI (KM12; read-out: Log TGI (converted)): 3.39 µM
GI50 (HCC 2998): 2.4 µM
CC50 (HCC 2998; [2]): 29.5 µM
TGI (HCC 2998; read-out: Log TGI (converted)): 5.62 µM
GI50 (K562): 1.86 µM
LC50 (K562): 7.76 µM
TGI (K562; read-out: Log TGI (converted)): 3.8 µM
GI50 (SNB-75): 3.98 µM
CC50 (SNB-75; [2]): 60.3 µM
TGI (SNB-75; read-out: Log TGI (converted)): 26.9 µM
GI50 (DU-145): 1.55 µM
CC50 (DU-145; [2]): 5.37 µM
TGI (DU-145; read-out: Log TGI (converted)): 2.88 µM
GI50 (A549): 3.55 µM
CC50 (A549; [2]): > 100 µM
TGI (A549; read-out: Log TGI (converted)): 19.5 µM
GI50 (M14): 2.04 µM
LC50 (M14): 6.92 µM
TGI (M14; read-out: Log TGI (converted)): 3.72 µM
GI50 (MDA-MB-435): 1.91 µM
LC50 (MDA-MB-435): 5.75 µM
TGI (MDA-MB-435; read-out: Log TGI (converted)): 3.31 µM
GI50 (Hs-578T): 2.09 µM
LC50 (Hs-578T): 100 µM
TGI (Hs-578T; read-out: Log TGI (converted)): 5.25 µM
GI50 (OVCAR-4): 1.91 µM
LC50 (OVCAR-4): 6.76 µM
TGI (OVCAR-4; read-out: Log TGI (converted)): 3.55 µM
GI50 (LOX IMVI): 1.74 µM
LC50 (LOX IMVI): 6.03 µM
TGI (LOX IMVI; read-out: Log TGI (converted)): 3.24 µM
GI50 (SF-268): 2.09 µM
LC50 (SF-268): > 100 µM
TGI (SF-268; read-out: Log TGI (converted)): 4.9 µM
GI50 (SK-OV-3): 8.91 µM
CC50 (SK-OV-3; [2]): 79.4 µM
TGI (SK-OV-3; read-out: Log TGI (converted)): 27.5 µM
GI50 (PC-3): 1.74 µM
TGI (PC-3; read-out: Log TGI (converted)): 3.16 µM
GI50 (SNB-19): 1.74 µM
TGI (SNB-19; read-out: Log TGI (converted)): 3.55 µM
GI50 (IGROV-1): 1.91 µM
TGI (IGROV-1; read-out: Log TGI (converted)): 3.63 µM
GI50 (HT-29): 1.86 µM
TGI (HT-29; read-out: Log TGI (converted)): 3.47 µM
GI50 (T47D): 3.8 µM
CC50 (T47D; [2]): 87.1 µM
TGI (T47D; read-out: Log TGI (converted)): 14.1 µM
GI50 [1]: 2 µM
LC50 [1]: 8.91 µM
TGI ([1]; read-out: Log TGI (converted)): 4.27 µM
GI50 (HOP-92): 1.26 µM
LC50 (HOP-92): 6.17 µM
TGI (HOP-92; read-out: Log TGI (converted)): 2.75 µM
